Assay results reported in ChEMBL document CHEMBL1135666, “Adenosine 5'-O-(1-boranotriphosphate) derivatives as novel P2Y(1) receptor agonists” (J Med Chem, 2002).
pEC50: −log10 of the molar value.

Experiments:
[1] = species on record: Bos taurus; test: Kinetic parameter Vmax value for Bovine spleen NTPDase1 hydrolysis.; assay type: ADME; settings: cattle
Summary of the method: (§1)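 Semipurified bovine spleen particulate NTPDase1 (about 1 μg protein), preincubated 3 min at 37 °C in 8 mM CaCl2, 5 mM tetramisole, 50 mM imidazole, 50 mM Tris pH 7.5. The reaction was started with substrate at 10–100 μM and stopped after 7 min with malachite green to read Pi release. Apparent Km and Vmax came from a Woolf–Augustinson–Hofstee plot; assays were run in triplicate.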

[2] = tested on: NTPDase1; test: Kinetic parameter Km value for Bovine spleen NTPDase1 hydrolysis.; assay type: ADME, Bos taurus; settings: cattle; summary of the method: as §1
[3] = target: P2Y purinoceptor 1 (Rattus norvegicus, UniProt P49651); test: Agonists activity was evaluated by release of [Ca2+] release of HEK 293 cells stably transfected with rat-brain P2Y purinoceptor 1 (P2Y1-R); assay type: functional, cell-based, HEK293
Summary of the method: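 HEK293 cells stably expressing rat brain P2Y1 receptor, grown on coverslips, loaded 30 min with 2 μM Fura 2-AM in HEPES-buffered saline pH 7.4. Continuous superfusion with 35 °C HBS containing varying nucleotide concentrations. Single-cell fluorescence at 340/380 nm excitation, 500 nm emission. EC50 from concentration–response of ΔF340/F380, averaged over 60–100 cells; at least three separate experiments; ATP as reference.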

[4] = Hydrolysis rate constant was determined; assay type: ADME
Summary of the method: (§2)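 ³¹P NMR follow-up of hydrolysis at 37 °C. At pH 7.4 the diastereoisomeric mixture (tetrasodium salt) was held in Tris-HCl buffer and recorded for 3 weeks at 1–3 day intervals; hydrolysis came from Pγ (−7.5 ppm) versus inorganic phosphate (1.7 ppm) integrals. At pH 1.4 the sample was in KCl/HCl buffer with D2O, recorded for 17 h every 0.5 h; Pβ intensity versus time was fit to pseudo-first-order kinetics.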

[5] = Half life was determined; assay type: ADME; summary of the method: as §2
[6] = Half life was determined; settings: pH 1.4, 37 °C

P2Y purinoceptor 1, sequence (P49651 whole entry, the tested form may be a part): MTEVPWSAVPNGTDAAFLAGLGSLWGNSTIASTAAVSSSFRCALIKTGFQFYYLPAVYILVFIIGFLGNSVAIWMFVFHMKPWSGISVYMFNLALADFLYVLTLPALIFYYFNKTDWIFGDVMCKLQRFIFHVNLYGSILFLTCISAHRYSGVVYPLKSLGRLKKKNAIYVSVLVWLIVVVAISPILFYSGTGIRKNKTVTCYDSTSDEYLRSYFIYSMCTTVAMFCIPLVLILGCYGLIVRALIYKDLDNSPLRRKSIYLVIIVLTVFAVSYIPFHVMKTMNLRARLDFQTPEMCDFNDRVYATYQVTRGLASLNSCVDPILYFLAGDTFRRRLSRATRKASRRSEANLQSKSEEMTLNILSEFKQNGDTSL

| SMILES | Vmax [1] [µmol/min/mg] | Km [2] [µM] | pEC50 [3] | Hydrolysis rate constant [4] [s⁻¹] | half-life [5] [h] | half-life [6] [h] |
| --- | --- | --- | --- | --- | --- | --- |
| Nc1ncnc2c1ncn2[C@@H]1O[C@H](COP(=O)([O-])OP(=O)([O-])OP(=O)([O-])[O-])[C@@H](O)[C@H]1O.[Na+].[Na+].[Na+].[Na+] | 2.4 | 15.9 |  |  |  |  |
| CSc1nc(N)c2ncn([C@@H]3O[C@H](COP(=O)([O-])OP(=O)([O-])OP(=O)([O-])[O-])[C@@H](O)[C@H]3O)c2n1.[Na+].[Na+].[Na+].[Na+] | 1.9 | 62 | 9.00 |  |  |  |
| [BH3-]P(=O)(OC[C@H]1O[C@@H](n2cnc3c(N)nc(Cl)nc32)[C@H](O)[C@@H]1O)OP(=O)([O-])OP(=O)([O-])[O-].[Na+].[Na+].[Na+].[Na+] (stereo partly drawn) | 0.88 | 7.2 |  | 7.2e-05 | 2.7 |  |
| [BH3-]P(=O)(OC[C@H]1O[C@@H](n2cnc3c(N)nc(SC)nc32)[C@H](O)[C@@H]1O)OP(=O)([O-])OP(=O)([O-])[O-].[Na+].[Na+].[Na+].[Na+] (stereo partly drawn) | 0.89 | 17.4 | 8.59 |  |  | 5.9 |
| Nc1nc(Cl)nc2c1ncn2[C@@H]1O[C@H](COP(=O)([O-])OP(=O)([O-])OP(=O)([O-])[O-])[C@@H](O)[C@H]1O.[Na+].[Na+].[Na+].[Na+] | 1.9 | 12.9 |  |  |  |  |
| [BH3-]P(=O)(OC[C@H]1O[C@@H](n2cnc3c(N)ncnc32)[C@H](O)[C@@H]1O)OP(=O)([O-])OP(=O)([O-])[O-].[Na+].[Na+].[Na+].[Na+] (stereo partly drawn) | 0.78 | 13.8 | 6.70 |  |  |  |
